From ChEMBL document CHEMBL3785029, “Synthesis and Characterization of Fatty Acid Conjugates of Niacin and Salicylic Acid” (J Med Chem, 2016)

Experiments:
Intestine = assay: Drug metabolism in Sprague-Dawley rat intestine assessed as linker EPA metabolite (5Z,8Z,11Z,14Z,17Z)-N-(2-aminoethyl)icosa-5,8,11,14,17-pentaenamide formation at 300 mg/kg, qd administered through oral gavage for 7 days measured 2 hrs post last dose by LC/MS/MS analysis; type: ADME, organism-based; settings: in vivo
[1] = biological target: T1, Sterol regulatory element-binding protein 2 (Homo sapiens) (UniProt Q12772); assay: Inhibition of SREBP2 in human HepG2 cells assessed as downregulation of PCSK9 mRNA expression by RT-PCR analysis; type: cell-based
T1 sequence (whole entry): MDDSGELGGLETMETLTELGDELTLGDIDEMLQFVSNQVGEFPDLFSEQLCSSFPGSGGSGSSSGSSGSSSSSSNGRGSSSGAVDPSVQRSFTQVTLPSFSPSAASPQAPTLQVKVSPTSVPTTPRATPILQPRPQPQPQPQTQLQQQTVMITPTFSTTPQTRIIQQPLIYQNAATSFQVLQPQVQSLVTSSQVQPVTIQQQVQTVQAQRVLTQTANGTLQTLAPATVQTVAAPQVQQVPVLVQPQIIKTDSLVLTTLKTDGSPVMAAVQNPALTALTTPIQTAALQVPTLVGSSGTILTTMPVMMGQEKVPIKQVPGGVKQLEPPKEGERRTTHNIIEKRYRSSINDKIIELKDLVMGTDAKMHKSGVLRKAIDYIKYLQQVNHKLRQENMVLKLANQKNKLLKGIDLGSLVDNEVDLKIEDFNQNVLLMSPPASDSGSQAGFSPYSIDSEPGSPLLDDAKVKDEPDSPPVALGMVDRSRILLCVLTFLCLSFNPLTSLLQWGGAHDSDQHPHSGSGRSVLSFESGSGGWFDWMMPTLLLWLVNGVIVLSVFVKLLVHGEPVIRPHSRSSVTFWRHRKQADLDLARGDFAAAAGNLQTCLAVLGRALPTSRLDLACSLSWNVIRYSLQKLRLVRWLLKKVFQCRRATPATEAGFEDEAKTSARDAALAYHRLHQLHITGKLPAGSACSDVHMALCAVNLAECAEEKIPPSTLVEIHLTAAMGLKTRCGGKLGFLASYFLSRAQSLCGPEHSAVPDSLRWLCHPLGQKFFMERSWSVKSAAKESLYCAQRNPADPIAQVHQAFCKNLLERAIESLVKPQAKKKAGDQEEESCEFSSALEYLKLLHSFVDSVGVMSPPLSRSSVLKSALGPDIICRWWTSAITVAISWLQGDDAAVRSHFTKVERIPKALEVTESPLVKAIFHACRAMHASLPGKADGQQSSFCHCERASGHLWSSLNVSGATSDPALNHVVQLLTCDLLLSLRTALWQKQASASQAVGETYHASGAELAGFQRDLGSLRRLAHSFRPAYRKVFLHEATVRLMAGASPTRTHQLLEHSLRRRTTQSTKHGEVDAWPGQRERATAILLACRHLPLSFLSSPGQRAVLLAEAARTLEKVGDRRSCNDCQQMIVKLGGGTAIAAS

[2] = biological target: T2, Fatty-acid amide hydrolase 1 (Homo sapiens, UniProt O00519); assay: Drug metabolism in human HepG2 cells assessed as FAAH-mediated compound hydrolysis by measuring level of EPA at 50 uM by LC/MS-MS analysis; type: ADME, cell-based; settings: hepg2, 50 µM, TDE = time-dependent effect
T2 sequence (O00519 whole entry): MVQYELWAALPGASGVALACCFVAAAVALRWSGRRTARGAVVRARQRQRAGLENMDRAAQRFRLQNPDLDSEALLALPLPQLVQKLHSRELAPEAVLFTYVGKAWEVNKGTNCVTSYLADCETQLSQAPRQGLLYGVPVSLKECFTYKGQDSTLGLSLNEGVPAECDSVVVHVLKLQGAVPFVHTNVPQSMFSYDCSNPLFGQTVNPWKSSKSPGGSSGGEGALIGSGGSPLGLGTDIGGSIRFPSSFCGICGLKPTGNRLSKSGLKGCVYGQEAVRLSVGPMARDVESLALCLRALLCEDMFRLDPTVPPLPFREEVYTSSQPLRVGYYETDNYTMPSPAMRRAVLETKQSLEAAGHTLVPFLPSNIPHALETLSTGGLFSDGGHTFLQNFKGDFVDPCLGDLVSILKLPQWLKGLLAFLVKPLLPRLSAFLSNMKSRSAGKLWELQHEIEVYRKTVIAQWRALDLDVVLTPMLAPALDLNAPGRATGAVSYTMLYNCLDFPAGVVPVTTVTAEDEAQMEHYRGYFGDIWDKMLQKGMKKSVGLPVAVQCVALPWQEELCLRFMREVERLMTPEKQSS

[3] = biological target: T1, Sterol regulatory element-binding protein 2 (Homo sapiens); assay: Inhibition of SREBP2 maturation in human HepG2 cells at 25 to 50 uM after overnight incubation by immunoblot analysis; type: cell-based
Outline: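 Human HepG2 cells incubated with compound (25 and 50 µM), alone or together with 10 µM atorvastatin; mature SREBP-2 protein level assessed.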

Brain [4] = assay: Drug metabolism in Sprague-Dawley rat brain assessed as salicyluric acid formation at 300 mg/kg, po administered for 14 days followed by 7 day washout cycle measured on day 21; type: ADME, organism-based; settings: in vivo
Rattus norvegicus [5] = assay: AUClast in Sprague-Dawley rat assessed as salicyluric acid at 300 mg/kg, po measured up to 24 hrs post dose; type: ADME, organism-based; parameters: time < 24 hr, dose 300 mg/kg, route oral; settings: in vivo
Outline: (§1)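 Single oral dose of 300 mg/kg to Sprague Dawley rats. Plasma collected at 0, 0.5, 1, 2, 4, 8 and 24 hr. Analytes were the parent, the salicylate-linker and linker-DHA metabolites, salicylic acid and salicyluric acid; Cmax and AUClast derived.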

Muscle tissue = assay: Drug metabolism in Sprague-Dawley rat muscle assessed as salicylic acid formation at 300 mg/kg, po administered for 7 days measured 4 hrs post dose on day 7; type: ADME, organism-based; settings: in vivo
Outline: (§2)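 Male Sprague Dawley rats, groups of 4, dosed orally at 300 mg/kg once daily for 14 days. Animals killed on days 1, 3, 7 and 14, with plasma, brain, epididymal fat, liver and muscle taken 4 hr after dosing. Parent, salicylic acid and salicyluric acid were measured.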

Brain [6] = assay: Drug metabolism in Sprague-Dawley rat brain assessed as salicyluric acid formation at 300 mg/kg, po administered for 7 days measured 4 hrs post dose on day 7; type: ADME, organism-based; settings: in vivo; outline: as §2
Rattus norvegicus [7] = assay: Cmax in Sprague-Dawley rat assessed as salicylic acid at 300 mg/kg, po measured up to 24 hrs post dose; type: ADME, organism-based; parameters: dose 300 mg/kg, route oral; settings: in vivo; outline: as §1
Liver = assay: Drug uptake in Sprague-Dawley rat liver at 300 mg/kg, po administered for 14 days followed by 7 day washout cycle measured on day 21; type: ADME, organism-based; settings: in vivo
Brain [8] = assay: Drug uptake in Sprague-Dawley rat brain at 300 mg/kg, po administered for 14 days followed by 7 day washout cycle measured on day 21; type: ADME, organism-based; settings: in vivo
Plasma [9] = assay: Drug uptake in Sprague-Dawley rat plasma at 300 mg/kg, po administered for 14 days followed by 7 day washout cycle measured on day 21; type: ADME, organism-based; settings: in vivo
Brain [10] = assay: Drug metabolism in Sprague-Dawley rat brain assessed as salicylic acid formation at 300 mg/kg, po administered for 14 days followed by 7 day washout cycle measured on day 21; type: ADME, organism-based; settings: in vivo
Plasma [11] = assay: Drug metabolism in Sprague-Dawley rat plasma assessed as salicylic acid formation at 300 mg/kg, po administered for 14 days followed by 7 day washout cycle measured on day 21; type: ADME, organism-based; settings: in vivo

Drug metabolism (Brain [4]) | AUClast (Rattus norvegicus [5]) [ng·h/mL] | Drug metabolism (Muscle tissue) [ng/g] | Drug metabolism (Brain [6]) [ng/g] | Cmax (Rattus norvegicus [7]) [ng/mL] | Drug uptake (Liver) | Drug uptake (Brain [8]) | Drug uptake (Plasma [9]) | Drug metabolism (Brain [10]) | Drug metabolism (Plasma [11]) | Structure (SMILES) | Drug metabolism (Intestine) [ng/g] | inhibition [1] | Drug metabolism [2] | inhibition [3]
 |  |  |  |  |  |  |  |  |  | CC/C=C\C/C=C\C/C=C\C/C=C\C/C=C\CCCC(=O)NCCNC(=O)c1cccnc1 | 74 | Dose-dependent effect | tde | Dose-dependent effect
metabolite_notdetected | 2937 | 265.73 | 114.43 | 75 | Not Active | Not Active | Not Active | metabolite_notdetected | metabolite_notdetected | CC/C=C\C/C=C\C/C=C\C/C=C\C/C=C\C/C=C\CCC(=O)NCCNC(=O)c1ccccc1O [EDASALONEXENT] |  |  |  | 
